The source made the active and inactive calls. The calls are words filed in the database; no cut-off is given here.
Assays:
[1] = biological target: Cannabinoid receptor 2 (Homo sapiens, UniProt P34972); assay: Displacement of [3H]CP-55940 from human recombinant cannabinoid CB2 receptor expressed in CHO cells after 3 hrs by liquid scintillation counting; format: cell-based
[2] = biological target: T1, Cannabinoid receptor 1 (Homo sapiens, UniProt P21554); assay: biochemical; format: cell-based, CHO
T1 sequence (P21554 whole entry): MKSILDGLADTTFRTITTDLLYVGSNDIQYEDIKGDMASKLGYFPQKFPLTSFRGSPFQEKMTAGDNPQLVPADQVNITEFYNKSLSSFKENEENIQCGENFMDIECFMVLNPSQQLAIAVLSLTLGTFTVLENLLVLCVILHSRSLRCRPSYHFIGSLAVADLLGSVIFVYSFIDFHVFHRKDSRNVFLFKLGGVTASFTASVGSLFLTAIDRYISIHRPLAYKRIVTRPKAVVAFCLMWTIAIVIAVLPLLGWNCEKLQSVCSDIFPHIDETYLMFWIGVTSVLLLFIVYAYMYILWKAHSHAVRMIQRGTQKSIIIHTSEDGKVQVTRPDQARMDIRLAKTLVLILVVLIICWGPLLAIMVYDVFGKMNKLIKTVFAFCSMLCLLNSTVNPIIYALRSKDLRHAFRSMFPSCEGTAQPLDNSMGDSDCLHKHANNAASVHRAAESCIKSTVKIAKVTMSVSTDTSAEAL

[3] = biological target: T1, Cannabinoid receptor 1; format: functional, cell-based, CHO
[4] = test system: Rattus norvegicus; assay: Antiobesity activity in diet-induced obese Sprague-Dawley rat assessed as reduction in food intake at 10 mg/kg, po after 18 hrs; format: functional; set-up: scale not given: the % may be the effect or the level left
Outline: (§1)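 Male DIO Sprague-Dawley rats (HFD from weaning), randomized n = 14/group, individually caged. Single oral dose 10 mg/kg in 0.5% carboxymethyl cellulose (2 mL/kg) 1 h before dark onset. Preweighed pelleted food reweighed at 3 h and overnight (18 h) postdose for cumulative intake vs vehicle.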

[5] = test system: Rattus norvegicus; assay: Antiobesity activity in diet-induced obese Sprague-Dawley rat assessed as reduction in food intake at 10 mg/kg, po after 3 hrs; format: functional; set-up: scale not given: the % may be the effect or the level left; outline: as §1
[6] = test system: Rattus norvegicus; assay: Antiobesity activity in diet-induced obese Sprague-Dawley rat assessed as body weight progression at 10 mg/kg, po SID up to 12 days; format: functional, organism-based; set-up: dose 10 mg/kg
Outline: (§2)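 Male DIO rats (HFD from weaning, 60% kcal fat; used at 12-16 weeks, conditioned to water gavage 5 days), individually caged, n = 11-12/group. Oral gavage 10 mg/kg daily for 12 days, 1 h before dark cycle, in 0.5% carboxymethyl cellulose/water (2 mL/kg) vs vehicle. Food intake and body weight recorded daily; Student's t-test.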

[7] = biological target: T1, Cannabinoid receptor 1; assay: Inverse agonist activity at human cannabinoid CB1 receptor expressed in CHO cells assessed as inhibition of forskolin-stimulated cAMP accumulation after 60 mins; format: functional, cell-based
[8] = test system: Rattus norvegicus; assay: Antiobesity activity in diet-induced obese Sprague-Dawley rat assessed as reduction in final body weight gain at 10 mg/kg, po SID after 12 days; format: functional, organism-based; set-up: dose 10 mg/kg; outline: as §2
[9] = Plasma half life in Sprague-Dawley rat at 10 mg/kg, po; format: ADME, organism-based; set-up: dose 10 mg/kg, route oral
Outline: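 Male Sprague–Dawley rats fasted overnight, single oral dose 10 mg/kg. Blood collected at various time points into lithium heparin, plasma stored at -20 °C, extracted by protein precipitation and quantified by LC/MS/MS; n = 5 rats/group.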

Cannabinoid receptor 2, sequence (P34972 whole entry): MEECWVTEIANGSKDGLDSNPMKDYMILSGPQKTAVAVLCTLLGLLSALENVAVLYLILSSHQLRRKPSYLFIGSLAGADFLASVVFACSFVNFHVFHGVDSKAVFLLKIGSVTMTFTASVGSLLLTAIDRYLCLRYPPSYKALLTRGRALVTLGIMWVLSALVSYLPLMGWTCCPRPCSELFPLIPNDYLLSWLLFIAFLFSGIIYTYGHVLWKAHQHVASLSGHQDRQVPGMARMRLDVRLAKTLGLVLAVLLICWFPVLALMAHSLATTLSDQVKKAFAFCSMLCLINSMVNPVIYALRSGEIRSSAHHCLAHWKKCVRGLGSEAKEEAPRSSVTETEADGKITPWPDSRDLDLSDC

Compound | Ki [1] | Ki [2] | IC50 [3] | other results
O=C(NC1CCCCC1)N1CCN(C(c2ccccc2)c2ccc(Br)cc2F)CC1 (centres undefined) | 322 nM | 1.8 nM | 87 nM | 
O=C(N1CCN(C(c2ccccc2)c2ccc(Cl)cc2Cl)CC1)C12CC3CC(CC(C3)C1)C2 (centres undefined) | 25 nM | 5.9 nM | 288 nM | 
O=C(C1CCC1)N1CCN(C(c2ccccc2)c2ccc(Cl)cc2Cl)CC1 (centres undefined) | 2120 nM | 291 nM | > 10000 nM | 
O=C(N1CCOCC1)N1CCN(C(c2ccccc2)c2ccc(Cl)cc2Cl)CC1 (centres undefined) | 618 nM | 111 nM | > 10000 nM | 
O=C(C1CCCC1)N1CCN(C(c2ccccc2)c2ccc(Cl)cc2Cl)CC1 (centres undefined) | 4880 nM | 732 nM | 403 nM | 
S=C(NC1CCCCC1)N1CCN(C(c2ccccc2)c2ccccc2)CC1 | 1870 nM | 106 nM |  | 
S=C(NC1CCCCC1)N1CCN(C(c2ccccc2)c2ccc(Cl)cc2Cl)CC1 (centres undefined) | 673 nM | 0.2 nM | 18 nM | 
O=C(N1CCCCC1)N1CCN(C(c2ccccc2)c2ccc(Cl)cc2Cl)CC1 (centres undefined) | 987 nM | 56 nM | > 10000 nM | 
O=C(NC1CCCCC1)N1CCN(C(c2ccc(Oc3ccccc3)cc2)c2ccc(Cl)cc2Cl)CC1 (centres undefined) | 52 nM | 1.1 nM | 34 nM | 
CCCCNC(=O)N1CCN(C(c2ccccc2)c2ccc(Cl)cc2Cl)CC1 (centres undefined) | 918 nM |  |  | 
O=C(NC1CCCCC1)N1CCN(C(c2ccc(C(F)(F)F)cc2)c2ccc(Cl)cc2Cl)CC1 (centres undefined) | 274 nM | 1.2 nM | 57 nM | 
O=C(NC1CCCCC1)N1CCN(C(c2ccccc2)c2ccccc2)CC1 | 2410 nM | 52 nM |  | 
O=C(C1CCCCC1)N1CCN(C(c2ccccc2)c2ccccc2)CC1 | 3050 nM | 164 nM |  | 
O=C(NC1CCCCC1)N1CCN(C(c2ccccc2)c2c(Cl)cccc2Cl)CC1 (centres undefined) | 831 nM | 2.2 nM | 55 nM | 
O=C(NC1CCCCC1)N1CCN(C(c2ccc(F)cc2)c2ccc(Cl)cc2Cl)CC1 (centres undefined) | 159 nM | 2.5 nM | 8.1 nM | 
Cc1ccc(C(c2ccc(Cl)cc2Cl)N2CCN(C(=O)NC3CCCCC3)CC2)cc1 (centres undefined) | 329 nM | 0.15 nM | 2.7 nM | Activity [4]: 22%; Activity [5]: 39%; Activity [6]: Active; EC50 [7]: 0.87 nM; Activity [8]: Active; half-life [9]: 2.4 h
O=C(NC1CCCCC1)N1CCN(C(c2cccc(Cl)c2)c2ccc(Cl)cc2Cl)CC1 (centres undefined) | 407 nM | 2.3 nM | 161 nM | 
O=C(NC1CCCCC1)N1CCN(C(c2ccc(Cl)cc2)c2ccc(Cl)cc2Cl)CC1 (centres undefined) | 26 nM | 0.23 nM | 19 nM | 
Cc1ccc(C(c2ccc(Cl)cc2Cl)N2CCN(C(=O)NN3CCCCC3)CC2)cc1 (centres undefined) | 317 nM | 3 nM | 15 nM | 
CCCCNC(=O)N1CCN(C(c2ccccc2)c2ccccc2)CC1 | 2830 nM | 239 nM |  | 
O=C(NC1CCCCC1)N1CCN(C(c2ccccc2)c2ccc(Cl)c(Cl)c2)CC1 (centres undefined) | 356 nM | 60 nM | 462 nM | 
COc1ccc(C(c2ccc(Cl)cc2Cl)N2CCN(C(=O)NC3CCCCC3)CC2)cc1 (centres undefined) | 290 nM | 2.6 nM | 82 nM | 
O=C(NC1CCCCC1)N1CCN(C(c2ccccc2)c2ccc(Cl)cc2F)CC1 (centres undefined) | 526 nM | 3.1 nM | 124 nM | 
O=C(NC1CCCCC1)N1CCN(C(c2ccccc2)c2ccc(F)cc2Cl)CC1 (centres undefined) | 1300 nM | 8.1 nM | 68 nM | 
O=C(C1CCCCC1)N1CCN(C(c2ccccc2)c2ccc(Cl)cc2Cl)CC1 (centres undefined) | 2930 nM | 5.8 nM | 9.3 nM | 
O=C(NN1CCCCC1)N1CCN(C(c2ccccc2)c2ccc(Cl)cc2Cl)CC1 (centres undefined) | 1040 nM | 1.2 nM | 4.7 nM | 
O=C(NC1CCCCC1)N1CCN(C(c2ccccc2)c2cc(Cl)ccc2Cl)CC1 (centres undefined) | 899 nM | 5.9 nM | 43 nM | 
O=C(NC1CCCCC1)N1CCN(C(c2ccccc2)c2ccc(Cl)cc2Cl)CC1 (centres undefined) | 432 nM | 1.6 nM | 9.2 nM | 
